Activity calls are given as the source filed them. The rule behind the calls is not given here.
Key:
[1] = target: T1, cGMP-dependent protein kinase 1 (Homo sapiens, UniProt Q13976); experiment: Inhibition of human PRKG1 in presence of ATP by cellular assay
T1 sequence (Q13976 whole entry): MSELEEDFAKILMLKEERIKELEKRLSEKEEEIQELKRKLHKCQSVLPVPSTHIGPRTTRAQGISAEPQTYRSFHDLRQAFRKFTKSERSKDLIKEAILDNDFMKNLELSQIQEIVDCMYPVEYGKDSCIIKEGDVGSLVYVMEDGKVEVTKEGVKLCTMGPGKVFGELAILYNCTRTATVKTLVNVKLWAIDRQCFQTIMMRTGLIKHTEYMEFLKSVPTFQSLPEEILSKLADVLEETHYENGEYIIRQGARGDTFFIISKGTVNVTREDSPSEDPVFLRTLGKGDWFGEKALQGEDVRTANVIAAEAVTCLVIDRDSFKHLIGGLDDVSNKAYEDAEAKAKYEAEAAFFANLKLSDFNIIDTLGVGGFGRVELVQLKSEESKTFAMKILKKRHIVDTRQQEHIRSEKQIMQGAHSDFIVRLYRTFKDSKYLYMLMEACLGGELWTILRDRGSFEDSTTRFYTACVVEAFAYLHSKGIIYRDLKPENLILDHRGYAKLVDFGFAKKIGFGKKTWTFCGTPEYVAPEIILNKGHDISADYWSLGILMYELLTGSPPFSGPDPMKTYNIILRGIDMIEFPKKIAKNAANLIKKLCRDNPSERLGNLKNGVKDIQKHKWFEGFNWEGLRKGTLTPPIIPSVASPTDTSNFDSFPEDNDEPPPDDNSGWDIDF

BT-549 = experiment: Antiproliferative activity against human BT-549 cells assessed as inhibition of cell proliferation incubated for 3 days by CellTiter-Glo Luminescent Cell Viability Assay; format: functional, cell-based; settings: BT-549, 72 h
In short: (§1)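 Cancer cell lines seeded in 384-well plates on day 1; compound added on day 2 and left for 3 days. On day 5 all medium was aspirated, and viable cells were quantified by CellTiter-Glo luminescence, which measures cellular ATP. Dose-dependent effects on proliferation were determined.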

HCT-116 [2] = experiment: Downregulation of camptothecin-induced phospho-S474-PAK4 level in human HCT-116 cells at 1 uM preincubated with compound for 15 mins followed by camptothecin stimulation and measured after 20 hrs by Western blot analysis; format: functional, cell-based; settings: time 20.25 hrs
HCC70 = experiment: Antiproliferative activity against human HCC70 cells assessed as inhibition of cell proliferation incubated for 3 days by CellTiter-Glo Luminescent Cell Viability Assay; format: functional, cell-based; settings: HCC70, 72 h; in short: as §1
[3] = target: Tyrosine-protein kinase Fyn (Homo sapiens, UniProt P06241); experiment: Inhibition of human FYN in presence of ATP by cellular assay
Sequence of Tyrosine-protein kinase Fyn (P06241 whole entry): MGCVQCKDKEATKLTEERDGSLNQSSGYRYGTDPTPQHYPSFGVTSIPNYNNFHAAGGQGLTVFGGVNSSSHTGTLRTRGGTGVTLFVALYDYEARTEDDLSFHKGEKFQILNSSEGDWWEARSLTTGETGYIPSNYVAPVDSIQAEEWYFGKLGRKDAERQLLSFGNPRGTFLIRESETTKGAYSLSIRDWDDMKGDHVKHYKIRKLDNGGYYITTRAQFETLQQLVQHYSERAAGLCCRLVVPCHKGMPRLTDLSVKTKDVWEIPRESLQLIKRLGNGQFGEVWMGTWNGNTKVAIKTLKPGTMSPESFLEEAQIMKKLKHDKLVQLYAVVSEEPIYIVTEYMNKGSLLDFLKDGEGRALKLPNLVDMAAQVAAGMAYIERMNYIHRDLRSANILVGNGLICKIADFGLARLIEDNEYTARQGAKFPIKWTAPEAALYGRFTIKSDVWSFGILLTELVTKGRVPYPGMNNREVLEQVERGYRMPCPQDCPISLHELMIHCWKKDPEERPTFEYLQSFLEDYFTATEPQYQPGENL

NCI-H1581 = experiment: Antiproliferative activity against human NCI-H1581 cells assessed as inhibition of cell proliferation incubated for 3 days by CellTiter-Glo Luminescent Cell Viability Assay; format: functional, cell-based; settings: NCI-H1581, 72 h; in short: as §1
CAMA-1 = experiment: Antiproliferative activity against human CAMA-1 cells assessed as inhibition of cell proliferation incubated for 3 days by CellTiter-Glo Luminescent Cell Viability Assay; format: functional, cell-based; settings: CAMA-1, 72 h; in short: as §1
[4] = target: Ribosomal protein S6 kinase alpha-1 (Homo sapiens, UniProt Q15418); experiment: Inhibition of human RSK1 in presence of ATP
Sequence of Ribosomal protein S6 kinase alpha-1 (Q15418 whole entry): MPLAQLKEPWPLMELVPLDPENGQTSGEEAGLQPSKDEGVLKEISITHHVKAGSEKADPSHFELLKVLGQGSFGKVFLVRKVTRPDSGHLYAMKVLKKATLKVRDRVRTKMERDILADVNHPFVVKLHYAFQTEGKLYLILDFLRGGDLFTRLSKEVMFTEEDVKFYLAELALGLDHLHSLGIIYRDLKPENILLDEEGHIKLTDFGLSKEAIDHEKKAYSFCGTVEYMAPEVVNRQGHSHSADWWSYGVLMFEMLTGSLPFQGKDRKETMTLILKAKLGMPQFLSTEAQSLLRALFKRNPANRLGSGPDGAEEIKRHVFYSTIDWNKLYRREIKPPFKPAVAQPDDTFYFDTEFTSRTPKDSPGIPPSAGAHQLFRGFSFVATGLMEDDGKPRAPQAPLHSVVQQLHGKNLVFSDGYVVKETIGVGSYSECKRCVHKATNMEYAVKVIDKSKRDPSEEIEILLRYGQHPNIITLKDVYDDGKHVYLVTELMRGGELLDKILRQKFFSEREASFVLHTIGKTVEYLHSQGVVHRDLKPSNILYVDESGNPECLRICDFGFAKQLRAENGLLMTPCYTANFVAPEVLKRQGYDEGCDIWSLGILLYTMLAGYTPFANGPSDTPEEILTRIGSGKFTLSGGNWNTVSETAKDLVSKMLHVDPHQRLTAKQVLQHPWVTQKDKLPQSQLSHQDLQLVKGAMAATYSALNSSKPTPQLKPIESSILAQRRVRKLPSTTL

HuP-T3 = experiment: Antiproliferative activity against human HuP-T3 cells assessed as inhibition of cell proliferation incubated for 3 days by CellTiter-Glo Luminescent Cell Viability Assay; format: functional, cell-based; settings: HuP-T3, 72 h; in short: as §1
PSN1 = experiment: Antiproliferative activity against human PSN1 cells assessed as inhibition of cell proliferation incubated for 3 days by CellTiter-Glo Luminescent Cell Viability Assay; format: functional, cell-based; settings: PSN1, 72 h
In short: (§2)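 Cells of each line were plated in 384-well plates on day 1 and exposed to compound from day 2 for 3 days. On day 5 all medium was aspirated. Viable cell number was read by CellTiter-Glo luminescence, which quantifies cellular ATP.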

HT-29 = experiment: Antiproliferative activity against human HT-29 cells assessed as inhibition of cell proliferation incubated for 3 days by CellTiter-Glo Luminescent Cell Viability Assay; format: functional, cell-based; settings: HT-29, 72 h; in short: as §1
[5] = target: Tyrosine-protein kinase Fgr (Homo sapiens, UniProt P09769); experiment: Inhibition of human FGR in presence of ATP by cellular assay
[6] = target: AMP-activated protein kinase (AMPK) alpha-1/beta-1/gamma-1 (Homo sapiens) (UniProt P54619+Q9Y478+Q13131); experiment: Inhibition of human AMPK alpha1/beta1/gamma1 in presence of ATP relative to control; format: protein-complex assay; settings: concentration not given here
Sequence of AMP-activated protein kinase (AMPK) alpha-1/beta-1/gamma-1 (Homo sapiens) (P54619 whole entry): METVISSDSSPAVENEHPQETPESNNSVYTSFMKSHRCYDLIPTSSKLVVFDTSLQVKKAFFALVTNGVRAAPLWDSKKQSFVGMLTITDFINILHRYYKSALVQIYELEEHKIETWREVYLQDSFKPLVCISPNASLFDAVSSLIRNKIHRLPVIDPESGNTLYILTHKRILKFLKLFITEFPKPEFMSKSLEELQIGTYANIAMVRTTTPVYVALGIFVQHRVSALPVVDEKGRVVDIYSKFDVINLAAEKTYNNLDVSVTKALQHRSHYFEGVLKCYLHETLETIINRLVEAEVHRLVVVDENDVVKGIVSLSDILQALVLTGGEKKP
Sequence of AMP-activated protein kinase (AMPK) alpha-1/beta-1/gamma-1 (Homo sapiens) (Q13131 whole entry partner): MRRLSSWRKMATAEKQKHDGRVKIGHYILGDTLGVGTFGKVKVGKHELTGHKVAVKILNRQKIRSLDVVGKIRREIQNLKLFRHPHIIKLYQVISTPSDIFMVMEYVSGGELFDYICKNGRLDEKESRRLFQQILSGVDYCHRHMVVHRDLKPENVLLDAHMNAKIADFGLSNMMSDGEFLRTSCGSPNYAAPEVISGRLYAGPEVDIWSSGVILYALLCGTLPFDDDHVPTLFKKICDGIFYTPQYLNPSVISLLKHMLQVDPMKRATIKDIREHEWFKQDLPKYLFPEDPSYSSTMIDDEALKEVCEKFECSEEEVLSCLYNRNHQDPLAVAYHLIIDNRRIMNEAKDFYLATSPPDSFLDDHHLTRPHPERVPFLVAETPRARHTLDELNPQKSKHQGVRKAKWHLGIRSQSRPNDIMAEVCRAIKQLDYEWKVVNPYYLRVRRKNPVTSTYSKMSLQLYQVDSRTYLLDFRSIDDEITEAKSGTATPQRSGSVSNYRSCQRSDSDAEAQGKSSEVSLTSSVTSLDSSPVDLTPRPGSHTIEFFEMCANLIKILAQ
Sequence of AMP-activated protein kinase (AMPK) alpha-1/beta-1/gamma-1 (Homo sapiens) (Q9Y478 2-270 partner limits assumed): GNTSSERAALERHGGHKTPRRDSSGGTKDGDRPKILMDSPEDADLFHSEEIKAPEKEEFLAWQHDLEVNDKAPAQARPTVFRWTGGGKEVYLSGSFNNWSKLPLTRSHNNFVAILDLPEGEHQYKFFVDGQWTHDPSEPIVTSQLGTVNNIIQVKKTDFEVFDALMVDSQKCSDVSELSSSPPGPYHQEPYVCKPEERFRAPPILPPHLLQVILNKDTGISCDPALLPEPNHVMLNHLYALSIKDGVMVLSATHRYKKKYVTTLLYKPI

SW-620 = experiment: Antiproliferative activity against human SW620 cells assessed as inhibition of cell proliferation incubated for 3 days by CellTiter-Glo Luminescent Cell Viability Assay; format: functional, cell-based; settings: SW-620, 72 h; in short: as §2
[7] = target: Ribosomal protein S6 kinase alpha-3 (Homo sapiens, UniProt P51812); experiment: Inhibition of human RSK2 in presence of ATP
Sequence of Ribosomal protein S6 kinase alpha-3 (P51812 whole entry): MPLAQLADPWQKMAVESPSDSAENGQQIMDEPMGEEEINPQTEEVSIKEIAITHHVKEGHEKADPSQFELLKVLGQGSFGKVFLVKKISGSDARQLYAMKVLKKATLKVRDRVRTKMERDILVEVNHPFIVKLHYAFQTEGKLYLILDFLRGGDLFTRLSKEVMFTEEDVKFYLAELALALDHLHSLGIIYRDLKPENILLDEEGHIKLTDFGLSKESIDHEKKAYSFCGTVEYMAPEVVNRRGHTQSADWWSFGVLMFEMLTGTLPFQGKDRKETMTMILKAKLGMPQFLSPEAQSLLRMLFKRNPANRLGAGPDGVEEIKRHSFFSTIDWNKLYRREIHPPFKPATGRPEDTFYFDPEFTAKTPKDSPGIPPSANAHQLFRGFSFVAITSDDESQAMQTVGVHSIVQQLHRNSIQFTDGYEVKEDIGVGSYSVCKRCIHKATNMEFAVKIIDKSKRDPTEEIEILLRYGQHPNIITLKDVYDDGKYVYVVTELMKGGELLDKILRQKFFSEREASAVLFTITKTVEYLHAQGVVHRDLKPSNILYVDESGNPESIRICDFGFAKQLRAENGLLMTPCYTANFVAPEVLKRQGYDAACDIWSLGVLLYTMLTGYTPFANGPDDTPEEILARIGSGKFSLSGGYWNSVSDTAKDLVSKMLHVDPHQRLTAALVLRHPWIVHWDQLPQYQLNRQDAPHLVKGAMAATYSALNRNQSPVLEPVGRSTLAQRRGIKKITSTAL

M24met = experiment: Antitumor activity against human M24met cells xenografted in nude mouse assessed as tumor growth inhibition at 25 mg/kg, po administered once daily for 9 to 18 days relative to control; format: functional; settings: time 9-18 day, read-out: TGI
HCT-116 [8] = experiment: Inhibition of anchorage independent cell growth in human HCT-116 cells incubated for 6 days by Alamar blue reagent based fluorescence plate reader analysis; format: functional; settings: HCT-116, 144 h
[9] = target: Protein kinase C beta type (Homo sapiens, UniProt P05771); experiment: Inhibition of human PKCbeta1 in presence of ATP relative to control; settings: concentration not given here
Sequence of Protein kinase C beta type (P05771 2-671 limits assumed): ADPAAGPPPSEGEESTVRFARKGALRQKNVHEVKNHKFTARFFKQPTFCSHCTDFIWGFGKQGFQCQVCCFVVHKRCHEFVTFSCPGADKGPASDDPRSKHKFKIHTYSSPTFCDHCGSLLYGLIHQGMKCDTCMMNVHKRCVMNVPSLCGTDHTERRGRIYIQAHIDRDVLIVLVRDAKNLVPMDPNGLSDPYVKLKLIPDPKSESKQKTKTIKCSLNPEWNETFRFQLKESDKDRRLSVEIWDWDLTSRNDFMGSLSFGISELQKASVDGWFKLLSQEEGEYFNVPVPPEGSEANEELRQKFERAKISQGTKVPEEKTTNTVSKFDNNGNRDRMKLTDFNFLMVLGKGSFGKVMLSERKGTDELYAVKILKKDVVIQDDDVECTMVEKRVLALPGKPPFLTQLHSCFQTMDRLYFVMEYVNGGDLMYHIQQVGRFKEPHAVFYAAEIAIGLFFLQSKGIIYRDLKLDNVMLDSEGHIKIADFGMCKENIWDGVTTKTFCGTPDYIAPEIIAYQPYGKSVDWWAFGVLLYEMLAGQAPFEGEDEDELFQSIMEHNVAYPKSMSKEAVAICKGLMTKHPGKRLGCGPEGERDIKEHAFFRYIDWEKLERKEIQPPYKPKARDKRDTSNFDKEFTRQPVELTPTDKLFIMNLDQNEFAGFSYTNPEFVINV

NCI-H1573 = experiment: Antiproliferative activity against human NCI-H1573 cells assessed as inhibition of cell proliferation incubated for 3 days by CellTiter-Glo Luminescent Cell Viability Assay; format: functional, cell-based; settings: NCI-H1573, 72 h; in short: as §1
[10] = target: Protein kinase C theta type (Homo sapiens, UniProt Q04759); experiment: Inhibition of human PKCtheta in presence of ATP relative to control; settings: concentration not given here
Sequence of Protein kinase C theta type (Q04759 whole entry, looked up): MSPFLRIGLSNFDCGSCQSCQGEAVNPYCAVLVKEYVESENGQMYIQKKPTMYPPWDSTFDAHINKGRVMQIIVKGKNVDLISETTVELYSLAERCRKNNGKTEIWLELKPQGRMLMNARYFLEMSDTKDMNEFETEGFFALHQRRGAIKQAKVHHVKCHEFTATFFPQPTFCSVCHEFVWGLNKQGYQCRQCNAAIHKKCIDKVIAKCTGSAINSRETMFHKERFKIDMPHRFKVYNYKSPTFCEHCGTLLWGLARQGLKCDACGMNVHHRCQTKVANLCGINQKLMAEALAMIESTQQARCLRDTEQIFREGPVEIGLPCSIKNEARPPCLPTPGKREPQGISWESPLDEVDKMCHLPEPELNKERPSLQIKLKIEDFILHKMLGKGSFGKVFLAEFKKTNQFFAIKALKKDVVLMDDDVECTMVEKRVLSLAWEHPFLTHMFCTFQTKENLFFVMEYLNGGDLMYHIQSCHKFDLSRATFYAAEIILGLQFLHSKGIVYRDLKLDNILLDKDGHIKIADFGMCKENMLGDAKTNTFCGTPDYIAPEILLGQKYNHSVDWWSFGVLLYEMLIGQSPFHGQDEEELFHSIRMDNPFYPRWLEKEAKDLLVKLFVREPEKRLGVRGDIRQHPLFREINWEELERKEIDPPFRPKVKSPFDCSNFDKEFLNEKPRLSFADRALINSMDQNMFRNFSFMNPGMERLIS

[11] = target: Protein kinase C gamma type (Homo sapiens, UniProt P05129); experiment: Inhibition of human PKCgamma assessed as inhibition constant in presence of ATP
BT-20 = experiment: Antiproliferative activity against human BT-20 cells assessed as inhibition of cell proliferation incubated for 3 days by CellTiter-Glo Luminescent Cell Viability Assay; format: functional, cell-based; settings: BT-20, 72 h; in short: as §1

IC50 [1]: 3370 nM | IC50 (BT-549): 0.41 nM | IC50 [3]: 1090 nM | IC50 (NCI-H1581): 0.6 nM | IC50 [4]: 2 nM | IC50 (HT-29): 4.3 nM | IC50 [5]: 4680 nM | inhibition [6]: 101% | IC50 (SW-620): 5.7 nM | IC50 [7]: 2 nM | IC50 (HCT-116 [8]): 0.24 nM | inhibition [9]: 71% | IC50 (NCI-H1573): 22 nM | inhibition [10]: 98% | Ki [11]: 43 nM | IC50 (BT-20): 81.7 nM
Structure (SMILES): Cc1nc(Nc2n[nH]c3c2CN(C(=O)N[C@H](CN(C)C)c2ccccc2)C3(C)C)c2sccc2n1 [PF-03758309]
Activity (HCT-116 [2]): Active | IC50 (HCC70): 0.23 nM | IC50 (CAMA-1): 2.7 nM | IC50 (HuP-T3): 280 nM | IC50 (PSN1): 34 nM | inhibition in vivo at 25 mg/kg (M24met): 85%

Reference: ChEMBL document CHEMBL5678802, “Small-molecule p21-activated kinase inhibitor PF-3758309 is a potent inhibitor of oncogenic signaling and tumor growth” (Proc Natl Acad Sci U S A, 2010)
